Results from ChEMBL document CHEMBL4130494, “Crassiflorone derivatives that inhibit Trypanosoma brucei glyceraldehyde-3-phosphate dehydrogenase (TbGAPDH) and Trypanosoma cruzi trypanothione reductase (TcTR) and display trypanocidal activity” (Eur J Med Chem, 2017).
≈ marks a conversion by molar mass, not a printed value. Calls of active or inactive are those of the source. The calls are words filed in the database; no cut-off is given here.

Columns and labels:
Trypanosoma brucei = experiment: Inhibition of Trypanosoma brucei glyceraldehyde-3-phosphate dehydrogenase at 10 uM using GAP as substrate in presence of NAD+ by spectrophotometric method relative to control
Procedure, shortened: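 Recombinant TbGAPDH (200–300 μg protein) in 10 mM triethanolamine, 1.7 mM NaHCO3, 100 mM KCl, 5 mM MgSO4, 1 mM EDTA, pH 7.6, 25 °C, with 400 μM NAD+, 500 μM KH2PO4, 300 μM GAP; NAD+ reduction followed at 340 nm; inhibitors from DMSO stocks; triplicate; reported as percentage activity.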

[1] = biological target: Trypanothione reductase (Trypanosoma cruzi) (UniProt P28593); experiment: Inhibition of Trypanosoma cruzi trypanothione reductase assessed as reduction in NADPH consumption at 10 uM using 100 uM trypanothione disulfide as substrate by spectrophotometric method
Sequence of Trypanothione reductase (Trypanosoma cruzi) (P28593 whole entry, looked up): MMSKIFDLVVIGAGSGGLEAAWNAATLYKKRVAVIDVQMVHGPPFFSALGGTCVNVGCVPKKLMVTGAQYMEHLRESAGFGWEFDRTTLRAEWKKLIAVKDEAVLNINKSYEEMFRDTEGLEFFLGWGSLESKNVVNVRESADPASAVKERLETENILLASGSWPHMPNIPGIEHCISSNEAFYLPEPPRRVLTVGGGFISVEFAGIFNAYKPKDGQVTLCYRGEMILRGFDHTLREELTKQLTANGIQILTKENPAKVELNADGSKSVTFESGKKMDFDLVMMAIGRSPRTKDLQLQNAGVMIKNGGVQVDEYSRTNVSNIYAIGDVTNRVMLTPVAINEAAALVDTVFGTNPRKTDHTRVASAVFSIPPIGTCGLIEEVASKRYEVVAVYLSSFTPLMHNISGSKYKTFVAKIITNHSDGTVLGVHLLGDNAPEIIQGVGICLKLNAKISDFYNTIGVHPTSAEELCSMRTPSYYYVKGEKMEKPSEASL
Procedure, shortened: (§1)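 Recombinant TcTR (5–10 mU) at 25 °C in 40 mM HEPES, 1 mM EDTA, pH 7.5, 100 μM NADPH, 5% DMSO; started with trypanothione disulfide; NADPH consumption read at 340 nm; percentage inhibition calculated.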

[2] = biological target: Trypanothione reductase (Trypanosoma cruzi) (UniProt P28593); experiment: Inhibition of Trypanosoma cruzi trypanothione reductase assessed as reduction in NADPH consumption at 10 uM using 40 uM trypanothione disulfide as substrate by spectrophotometric method; procedure, shortened: as §1
hERG (KCNH2) = hERG (KCNH2) (Homo sapiens, UniProt Q12809); experiment: Inhibition of Tracer Red binding to human ERG expressed in membranes at 10 uM by fluorescence polarization assay relative to control; conditions: membranes expressing human ERG, probe Tracer Red
Sequence of hERG (KCNH2) (Q12809 whole entry): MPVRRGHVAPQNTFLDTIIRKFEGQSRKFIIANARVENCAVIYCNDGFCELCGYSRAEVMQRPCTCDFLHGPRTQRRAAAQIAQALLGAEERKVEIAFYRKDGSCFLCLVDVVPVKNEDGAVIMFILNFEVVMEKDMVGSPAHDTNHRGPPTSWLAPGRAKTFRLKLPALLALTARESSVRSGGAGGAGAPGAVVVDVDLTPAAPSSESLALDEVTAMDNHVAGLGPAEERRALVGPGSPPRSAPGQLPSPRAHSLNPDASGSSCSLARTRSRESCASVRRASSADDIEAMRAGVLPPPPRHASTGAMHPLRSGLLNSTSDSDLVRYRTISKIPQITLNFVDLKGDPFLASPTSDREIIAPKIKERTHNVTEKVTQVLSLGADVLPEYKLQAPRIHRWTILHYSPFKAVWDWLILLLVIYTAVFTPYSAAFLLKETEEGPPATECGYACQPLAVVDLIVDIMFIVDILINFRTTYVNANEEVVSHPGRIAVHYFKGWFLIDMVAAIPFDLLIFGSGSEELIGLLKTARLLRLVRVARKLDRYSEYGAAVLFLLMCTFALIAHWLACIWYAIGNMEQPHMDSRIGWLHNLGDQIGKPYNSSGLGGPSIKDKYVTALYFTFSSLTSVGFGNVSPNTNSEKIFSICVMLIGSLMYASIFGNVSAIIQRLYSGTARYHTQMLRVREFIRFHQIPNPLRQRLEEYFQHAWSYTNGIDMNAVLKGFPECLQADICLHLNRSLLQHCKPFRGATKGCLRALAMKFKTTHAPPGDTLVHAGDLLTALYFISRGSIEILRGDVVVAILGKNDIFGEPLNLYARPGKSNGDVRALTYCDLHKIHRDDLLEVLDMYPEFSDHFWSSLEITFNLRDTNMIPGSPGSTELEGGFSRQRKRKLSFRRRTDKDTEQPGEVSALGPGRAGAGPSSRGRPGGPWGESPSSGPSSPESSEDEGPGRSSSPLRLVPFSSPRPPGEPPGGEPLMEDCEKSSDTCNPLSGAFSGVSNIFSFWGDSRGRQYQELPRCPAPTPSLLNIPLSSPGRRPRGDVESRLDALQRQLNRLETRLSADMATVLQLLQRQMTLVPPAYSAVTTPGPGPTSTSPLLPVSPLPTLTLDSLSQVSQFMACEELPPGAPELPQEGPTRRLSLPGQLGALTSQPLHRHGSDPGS
Procedure, shortened: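 Fluorescence polarization displacement of a high-affinity red fluorescent tracer from hERG channel–containing membrane fraction.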

CYP1A2 = biological target: T1, CYP1A2 (Homo sapiens, UniProt P05177); experiment: Inhibition of human CYP1A2 at 10 uM by P450-Glo assay relative to control; format: ADME
T1 sequence (P05177 whole entry): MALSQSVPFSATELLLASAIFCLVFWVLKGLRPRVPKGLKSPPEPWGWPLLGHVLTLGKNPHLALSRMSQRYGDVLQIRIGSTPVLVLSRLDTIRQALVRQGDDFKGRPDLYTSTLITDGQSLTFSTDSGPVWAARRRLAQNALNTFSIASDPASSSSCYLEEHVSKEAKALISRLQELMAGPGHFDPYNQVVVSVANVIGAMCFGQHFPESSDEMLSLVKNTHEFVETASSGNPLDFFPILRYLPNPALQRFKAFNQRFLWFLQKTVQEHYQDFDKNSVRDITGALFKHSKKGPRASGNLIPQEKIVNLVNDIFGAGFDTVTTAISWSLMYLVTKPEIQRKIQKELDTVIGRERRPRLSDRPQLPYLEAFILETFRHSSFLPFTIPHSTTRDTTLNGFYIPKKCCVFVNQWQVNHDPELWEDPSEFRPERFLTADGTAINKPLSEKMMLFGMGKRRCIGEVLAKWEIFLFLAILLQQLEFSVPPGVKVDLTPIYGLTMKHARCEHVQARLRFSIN
Procedure, shortened: (§2)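 P450-Glo luminescent platform: CYP action on each substrate generates light; decreased light taken as inhibition.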

CYP2C9 = CYP2C9 (Homo sapiens, UniProt P11712); experiment: Inhibition of human CYP2C9 at 10 uM by P450-Glo assay relative to control; format: ADME; procedure, shortened: as §2
Sequence of CYP2C9 (P11712 whole entry): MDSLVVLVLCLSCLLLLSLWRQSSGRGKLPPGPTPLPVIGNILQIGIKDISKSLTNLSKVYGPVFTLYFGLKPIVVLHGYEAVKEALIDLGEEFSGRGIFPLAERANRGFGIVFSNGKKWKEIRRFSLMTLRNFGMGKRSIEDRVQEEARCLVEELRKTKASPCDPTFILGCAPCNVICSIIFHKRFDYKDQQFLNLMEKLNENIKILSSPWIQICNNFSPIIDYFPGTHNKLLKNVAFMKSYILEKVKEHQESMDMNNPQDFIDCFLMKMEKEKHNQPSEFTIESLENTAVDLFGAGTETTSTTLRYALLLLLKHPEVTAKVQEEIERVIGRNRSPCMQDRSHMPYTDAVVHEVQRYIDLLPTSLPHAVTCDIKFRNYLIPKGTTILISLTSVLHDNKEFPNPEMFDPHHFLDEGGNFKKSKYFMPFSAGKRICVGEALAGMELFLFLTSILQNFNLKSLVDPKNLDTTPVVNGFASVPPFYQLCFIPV

CYP2C19 = CYP2C19 (Homo sapiens, UniProt P33261); experiment: Inhibition of human CYP2C19 at 10 uM by P450-Glo assay relative to control; format: ADME; procedure, shortened: as §2
Sequence of CYP2C19 (P33261 whole entry): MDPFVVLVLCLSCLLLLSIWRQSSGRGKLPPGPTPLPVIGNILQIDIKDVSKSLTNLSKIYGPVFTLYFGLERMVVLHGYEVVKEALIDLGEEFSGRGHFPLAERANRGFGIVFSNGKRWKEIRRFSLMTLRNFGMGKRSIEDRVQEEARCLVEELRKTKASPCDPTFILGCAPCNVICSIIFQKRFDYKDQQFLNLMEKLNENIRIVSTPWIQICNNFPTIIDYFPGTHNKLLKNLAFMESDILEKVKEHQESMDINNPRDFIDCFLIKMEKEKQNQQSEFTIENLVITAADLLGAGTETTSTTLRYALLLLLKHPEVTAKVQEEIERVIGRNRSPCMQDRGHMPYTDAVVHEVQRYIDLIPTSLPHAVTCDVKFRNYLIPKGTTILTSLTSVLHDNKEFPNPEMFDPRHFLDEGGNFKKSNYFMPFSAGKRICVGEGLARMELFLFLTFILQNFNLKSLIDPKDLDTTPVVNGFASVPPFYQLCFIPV

CYP2D6 = CYP2D6 (Homo sapiens, UniProt P10635); experiment: Inhibition of human CYP2D6 at 10 uM by P450-Glo assay relative to control; format: ADME; procedure, shortened: as §2
Sequence of CYP2D6 (P10635 whole entry): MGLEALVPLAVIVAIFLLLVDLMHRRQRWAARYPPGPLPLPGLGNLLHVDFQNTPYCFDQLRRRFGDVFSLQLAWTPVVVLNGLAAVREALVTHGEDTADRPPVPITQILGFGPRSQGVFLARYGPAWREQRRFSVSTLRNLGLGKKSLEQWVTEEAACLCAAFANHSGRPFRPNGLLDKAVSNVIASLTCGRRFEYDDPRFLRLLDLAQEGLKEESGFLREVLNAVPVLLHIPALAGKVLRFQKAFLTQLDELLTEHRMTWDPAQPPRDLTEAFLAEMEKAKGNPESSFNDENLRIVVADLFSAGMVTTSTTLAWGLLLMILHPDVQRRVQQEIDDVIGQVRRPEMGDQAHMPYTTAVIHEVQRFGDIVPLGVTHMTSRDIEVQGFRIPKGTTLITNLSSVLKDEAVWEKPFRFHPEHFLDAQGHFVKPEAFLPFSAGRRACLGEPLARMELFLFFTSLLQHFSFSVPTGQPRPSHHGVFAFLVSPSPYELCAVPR

CYP3A4 = CYP3A4 (Homo sapiens, UniProt P08684); experiment: Inhibition of human CYP3A4 at 10 uM by P450-Glo assay relative to control; format: ADME; procedure, shortened: as §2
Sequence of CYP3A4 (P08684 whole entry): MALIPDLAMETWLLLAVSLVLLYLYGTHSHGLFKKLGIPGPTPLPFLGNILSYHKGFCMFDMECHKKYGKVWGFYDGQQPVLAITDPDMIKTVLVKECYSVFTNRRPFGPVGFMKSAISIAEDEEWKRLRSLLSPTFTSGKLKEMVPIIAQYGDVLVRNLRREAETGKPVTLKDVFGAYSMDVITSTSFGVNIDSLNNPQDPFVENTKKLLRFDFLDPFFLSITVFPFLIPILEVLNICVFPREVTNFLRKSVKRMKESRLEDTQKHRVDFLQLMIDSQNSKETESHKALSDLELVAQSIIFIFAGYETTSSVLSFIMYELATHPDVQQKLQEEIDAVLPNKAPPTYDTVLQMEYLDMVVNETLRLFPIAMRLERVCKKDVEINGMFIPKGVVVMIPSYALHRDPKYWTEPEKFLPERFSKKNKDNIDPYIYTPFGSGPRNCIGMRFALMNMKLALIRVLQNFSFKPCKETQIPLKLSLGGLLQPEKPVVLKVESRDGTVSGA

[3] = Cytotoxicity against human A549 cells assessed as cell growth at 10 uM by CellTiter-Glo assay relative to control; format: cell-based; conditions: read-out: Activity
Procedure, shortened: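 A549 cells; cellular ATP measured by CellTiter-Glo luminescence as a proxy for cell number; paclitaxel 10 μM as positive control.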

786-0 = experiment: Cytotoxicity against human 786-O cells assessed as mitochondrial viability at 10 uM by CMXRos staining based high-content imaging analysis relative to control; format: cell-based; conditions: 786-0, 10 µM
Procedure, shortened: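 786-O cells kept in RPMI-1640 with 2 mM glutamine, 10% FCS, streptomycin and penicillin G; mitochondria of live cells stained with MitoTracker Red CMXRos and imaged by high-content imaging.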

[4] = biological target: T2, Pteridine reductase 1 (Leishmania major) (UniProt Q01782); experiment: Inhibition of Leishmania major pteridine reductase 1 assessed as reduction in conversion of dihydrobiopterin to tetrahydrobiopterin at 10 uM up to 50 mins in presence of NADPH by cytochrome c reduction coupled photometric assay relative to control
T2 sequence (whole entry): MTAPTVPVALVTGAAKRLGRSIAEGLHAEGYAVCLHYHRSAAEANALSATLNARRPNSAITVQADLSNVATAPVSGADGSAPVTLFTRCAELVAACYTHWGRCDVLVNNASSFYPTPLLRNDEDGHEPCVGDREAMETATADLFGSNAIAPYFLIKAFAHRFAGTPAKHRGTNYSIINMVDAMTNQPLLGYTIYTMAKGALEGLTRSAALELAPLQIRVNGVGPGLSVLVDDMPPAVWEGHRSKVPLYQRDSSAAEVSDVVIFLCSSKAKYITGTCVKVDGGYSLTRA

[5] = biological target: T3, Pteridine reductase, putative (Trypanosoma brucei) (UniProt Q581W1); experiment: Inhibition of Trypanosoma brucei pteridine reductase 1 assessed as reduction in conversion of dihydrobiopterin to tetrahydrobiopterin at 10 uM up to 50 mins in presence of NADPH by cytochrome c reduction coupled photometric assay relative to control
T3 sequence (whole entry): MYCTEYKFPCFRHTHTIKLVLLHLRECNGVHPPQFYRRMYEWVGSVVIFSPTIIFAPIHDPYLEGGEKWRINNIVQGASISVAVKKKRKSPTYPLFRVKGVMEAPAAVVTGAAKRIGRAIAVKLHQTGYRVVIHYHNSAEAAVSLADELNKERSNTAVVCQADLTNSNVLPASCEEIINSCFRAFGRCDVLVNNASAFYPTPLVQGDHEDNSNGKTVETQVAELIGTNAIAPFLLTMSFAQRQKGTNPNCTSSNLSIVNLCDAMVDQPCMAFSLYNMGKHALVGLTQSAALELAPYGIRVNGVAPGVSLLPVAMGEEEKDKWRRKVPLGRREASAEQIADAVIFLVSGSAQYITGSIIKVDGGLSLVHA

[6] = Solubility in PBS after overnight incubation by nephelometry; format: physicochemical
[7] = Solubility in pH 7.4 Hanks simulated body fluid after overnight incubation by nephelometry; format: physicochemical
Trypanothione reductase = Trypanothione reductase (Trypanosoma cruzi, UniProt P28593); experiment: Inhibition of Trypanosoma cruzi trypanothione reductase assessed as reduction in NADPH consumption using varying levels of trypanothione disulfide as substrate by Lineweaver-Burk plot analysis
Sequence of Trypanothione reductase (P28593 whole entry): as the sequence (P28593 whole entry, looked up) above
Procedure, shortened: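 Recombinant T. cruzi TR (5-10 mU) at 25 °C in 40 mM HEPES, 1 mM EDTA, pH 7.5, with 100 μM NADPH and 5% DMSO. Reaction started with TS2 and NADPH consumption followed at 340 nm. TS2 varied at 20, 40, 60, 100 and 200 μM without inhibitor and at two fixed inhibitor concentrations. Inhibition type read from Lineweaver-Burk plots. Ki fitted from direct plot by non-linear least squares. Inhibitor assays run at least in duplicate.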

[8] = biological target: Trypanothione reductase (Trypanosoma cruzi) (UniProt P28593); experiment: Inhibition of Trypanosoma cruzi trypanothione reductase assessed as reduction in NADPH consumption at 2.5 uM using 100 uM trypanothione disulfide as substrate by spectrophotometric method relative to control; procedure, shortened: as §1
[9] = biological target: Trypanothione reductase (Trypanosoma cruzi) (UniProt P28593); experiment: Inhibition of Trypanosoma cruzi trypanothione reductase assessed as reduction in NADPH consumption at 2.5 uM using 40 uM trypanothione disulfide as substrate by spectrophotometric method relative to control; procedure, shortened: as §1
[10] = system: Trypanosoma brucei brucei; experiment: Growth inhibition of Trypanosoma brucei brucei Lister 427 bloodstream forms at 5 uM by SYBR Green based assay relative to control; format: functional; conditions: read-out: GI
[11] = biological target: Trypanothione reductase (Trypanosoma cruzi) (UniProt P28593); experiment: Inhibition of Trypanosoma cruzi trypanothione reductase assessed as reduction in NADPH consumption at 5 uM using 100 uM trypanothione disulfide as substrate by spectrophotometric method relative to control; procedure, shortened: as §1
[12] = biological target: Trypanothione reductase (Trypanosoma cruzi) (UniProt P28593); experiment: Inhibition of Trypanosoma cruzi trypanothione reductase assessed as reduction in NADPH consumption at 5 uM using 40 uM trypanothione disulfide as substrate by spectrophotometric method relative to control; procedure, shortened: as §1
[13] = biological target: T2, Pteridine reductase 1 (Leishmania major); experiment: Inhibition of Leishmania major pteridine reductase 1 assessed as reduction in conversion of dihydrobiopterin to tetrahydrobiopterin at 25 uM up to 50 mins in presence of NADPH by cytochrome c reduction coupled photometric assay relative to control
[14] = biological target: T3, Pteridine reductase, putative (Trypanosoma brucei); experiment: Inhibition of Trypanosoma brucei pteridine reductase 1 assessed as reduction in conversion of dihydrobiopterin to tetrahydrobiopterin at 25 uM up to 50 mins in presence of NADPH by cytochrome c reduction coupled photometric assay relative to control

Structure (SMILES)	inhibition (Trypanosoma brucei)	inhibition [1] [%]	inhibition [2] [%]	inhibition at 10 µM (CYP1A2) [%]	inhibition at 10 µM (CYP2C9) [%]	inhibition at 10 µM (CYP2C19) [%]	inhibition at 10 µM (CYP2D6) [%]	inhibition at 10 µM (CYP3A4) [%]	inhibition [4] [%]	solubility kinetic [6] [µM]	solubility kinetic [7] [µM]	inhibition at 10 µM (hERG (KCNH2)) [%]	viability at 10 µM [3] [%]	Activity (786-0) [%]	also measured
O=C1c2cc3ccccc3cc2C(=O)c2c1oc1c2c(=O)oc2ccccc21	inactive	7.9	2.1	38.5	42.4	35.7	55	7.93	5.16	35 (≈ 12.8 µg/mL)	70 (≈ 25.6 µg/mL)	9.77	140	89.59	inhibition [5]: 6.11%
c1cc2cc(-c3ccc(C4(N5CCCC5)CCCCC4)s3)ccc2[nH]1															Ki (Trypanothione reductase): 4 µM
O=C1c2cccc(O)c2C(=O)c2c1oc1c2c(=O)oc2ccccc21				40.8	44.6	83.8	95.2	9.44	-5.5	14 (≈ 4.65 µg/mL)	35 (≈ 11.6 µg/mL)	19.5	167	85.82	inhibition [8]: 11.6%; inhibition [9]: 42.9%
O=C1C=C(Oc2ccccc2)C(=O)c2ccccc21	Active	29	23												
O=C1c2ccccc2C(=O)c2c1oc1c2c(=O)oc2ccccc21				48.2	32.4	46.1	71	14.8		70 (≈ 22.1 µg/mL)	70 (≈ 22.1 µg/mL)	-20.3	146	89.15	inhibition [11]: 18%; inhibition [12]: 19.1%; inhibition [13]: -0.4%; inhibition [14]: -6.44%

Continued, in another order:

inhibition (Trypanosoma brucei)	inhibition [1] [%]	inhibition [2] [%]	inhibition at 10 µM (CYP1A2) [%]	inhibition at 10 µM (CYP2C9) [%]	inhibition at 10 µM (CYP2C19) [%]	inhibition at 10 µM (CYP2D6) [%]	inhibition at 10 µM (CYP3A4) [%]	inhibition [4] [%]	solubility kinetic [6] [µM]	solubility kinetic [7] [µM]	Structure (SMILES)	inhibition at 10 µM (hERG (KCNH2)) [%]	viability at 10 µM [3] [%]	Activity (786-0) [%]	also measured
inactive	37	37.2	94.6	92.5	103	106	88.2		35 (≈ 13.1 µg/mL)	35 (≈ 13.1 µg/mL)	CC(=O)Oc1cccc2c1C(=O)c1c(oc3c1c(=O)oc1ccccc13)C2=O	4.02	157	98.86	
88%	8.1	20.6	87.2	61.6	71	101	22.1	2.98	70 (≈ 24.2 µg/mL)	35 (≈ 12.1 µg/mL)	COc1cccc2c1C(=O)c1c(oc3c1c(=O)oc1ccccc13)C2=O	-58	130	96.22	inhibition of growth at 5 µM [10]: 29%; inhibition [5]: -6.79%
inactive			93.5	99.2	109	108	88.7		35 (≈ 13.1 µg/mL)	35 (≈ 13.1 µg/mL)	CC(=O)Oc1cccc2c1C(=O)c1oc3c(c1C2=O)c(=O)oc1ccccc13	86.8	183	90.52	inhibition [11]: 35.2%; inhibition [12]: 41%; inhibition of growth at 5 µM [10]: 38%
